Test results as given in ChEMBL document CHEMBL4196247, “Coumarinolignoids and Taraxerane Triterpenoids from Sapium discolor and Their Inhibitory Potential on Microglial Nitric Oxide Production” (J Nat Prod, 2018).
pIC50: −log10 of the molar value.

Assays:
[1] = test system: BV-2; test: Cytotoxicity against mouse BV2 cells assessed as reduction in cell viability at 1 to 100 uM after 24 hrs by MTT assay; format: cell-based; conditions: bv-2, 24 h
In short: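 BV-2 viability was read by MTT at 1, 10, 30 and 100 μM in parallel with the NO-release test, to exclude NO drops caused by lost viability.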

[2] = test system: BV-2; test: Antineuroinflammatory activity in mouse BV2 cells assessed as inhibition of LPS-induced nitric oxide production measured after 24 hrs by Griess assay; format: functional, cell-based; conditions: BV-2, 24 h
In short: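 BV-2 microglia; minocycline served as the positive control, and IC50 values were reported.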

Row | Compound | pIC50 [2] | Activity [1]
1 | CC1(C)CC[C@]2(C(=O)O)CC=C3[C@]4(C)CC[C@H]5C(C)(C)C(=O)CC[C@]5(C)[C@H]4CC[C@@]3(C)[C@@H]2C1 | < 4.30 | Non-Toxic
2 | CC1(C)CC[C@]2(C(=O)O)CC=C3[C@]4(C)CC[C@H]5C(C)(C)[C@@H](O)CC(=O)[C@]5(C)[C@H]4CC[C@@]3(C)[C@@H]2C1 | < 4.30 | Non-Toxic
3 | CC1(C)CC[C@]2(C(=O)O)CC=C3[C@]4(C)CC[C@H]5C(C)(C)[C@@H](OC(=O)/C=C/c6ccc(O)cc6)C[C@H](O)[C@]5(C)[C@H]4CC[C@@]3(C)[C@@H]2C1 | 4.33 | Non-Toxic
4 | CC(=O)O[C@H]1C[C@H](O)[C@]2(C)[C@H]3CC[C@]4(C)C(=CC[C@@]5(C(=O)O)CCC(C)(C)C[C@H]54)[C@]3(C)CC[C@H]2C1(C)C | < 4.30 | Non-Toxic
5 | O=c1ccc2cc3c(cc2o1)O[C@@H](CO)[C@H](c1ccc(O)c(O)c1)O3 | < 4.30 | Non-Toxic
6 | CC1(C)CC[C@]2(C(=O)O)CC=C3[C@]4(C)CC[C@H]5C(C)(C)[C@@H](O)CC[C@]5(C)[C@H]4CC[C@@]3(C)[C@@H]2C1 [ALEURITOLIC ACID] | < 4.30 | Non-Toxic
7 | CC(=O)O[C@H]1CC(=O)[C@]2(C)[C@H]3CC[C@]4(C)C(=CC[C@@]5(C(=O)O)CCC(C)(C)C[C@H]54)[C@]3(C)CC[C@H]2C1(C)C | < 4.30 | Non-Toxic
8 | O=c1ccc2cc3c(cc2o1)O[C@H](c1ccc(O)c(O)c1)[C@@H](CO)O3 | 4.86 | Non-Toxic
9 | CC(=O)O[C@H]1CC[C@]2(C)[C@H]3CC[C@]4(C)C(=CC[C@@]5(C(=O)O)CCC(C)(C)C[C@H]54)[C@]3(C)CC[C@H]2C1(C)C [ACETYL ALEURITOLIC ACID] | < 4.30 | Non-Toxic
10 | COc1cc(/C=C/C(=O)O[C@H]2CC(=O)[C@]3(C)[C@H]4CC[C@]5(C)C(=CC[C@@]6(C(=O)O)CCC(C)(C)C[C@H]65)[C@]4(C)CC[C@H]3C2(C)C)ccc1O | 4.82 | Non-Toxic
11 | CC1(C)CC[C@]2(C(=O)O)CC=C3[C@]4(C)CC[C@H]5C(C)(C)[C@@H](OC(=O)/C=C/c6ccc(O)cc6)CC(=O)[C@]5(C)[C@H]4CC[C@@]3(C)[C@@H]2C1 | 4.85 | Non-Toxic

These reach a higher pIC50 [2]. Values come first.

Row | pIC50 [2] | Compound | Activity [1]
12 | 5.24 | O=c1ccc2cc3c(cc2o1)O[C@H](CO)[C@@H](c1ccc(O)c(O)c1)O3 | Non-Toxic
13 | 5.14 | O=c1ccc2cc3c(cc2o1)O[C@@H](c1ccc(O)c(O)c1)[C@H](CO)O3 | Non-Toxic
14 | 5.57 | CC1(COC(=O)/C=C/c2ccc(O)cc2)CC[C@]2(C(=O)O)CC=C3[C@]4(C)CC[C@H]5C(C)(C)C(=O)C=C[C@]5(C)[C@H]4CC[C@@]3(C)[C@@H]2C1 (stereo not given in full) | Non-Toxic
15 | 4.93 | COc1c2c(cc3ccc(=O)oc13)O[C@H](c1ccc(O)c(O)c1)[C@@H](CO)O2 | Non-Toxic
16 | 5.31 | CN(C)c1ccc(O)c2c1C[C@H]1C[C@H]3[C@H](N(C)C)C(O)=C(C(N)=O)C(=O)[C@@]3(O)C(O)=C1C2=O [MINOCYCLINE] | –
17 | 5.77 | CC1(COC(=O)/C=C\c2ccc(O)cc2)CC[C@]2(C(=O)O)CC=C3[C@]4(C)CC[C@H]5C(C)(C)C(=O)C=C[C@]5(C)[C@H]4CC[C@@]3(C)[C@@H]2C1 (stereo not given in full) | Non-Toxic
18 | 5.38 | COc1c2c(cc3ccc(=O)oc13)O[C@@H](c1ccc(O)c(O)c1)[C@H](CO)O2 | Non-Toxic
